Measurements taken from ChEMBL document CHEMBL1649158, “Emergence of plasmid-mediated quinolone resistance among non-Typhi Salmonella enterica isolates from humans in the United States” (2009).
≈ marks a conversion by molar mass, not a printed value.

How the values were obtained:
Salmonella enterica [1] = test: Antimicrobial activity against Salmonella enterica serotype Aqua isolate AM26209 expressing qnrB5 gene by broth microdilution method; format: functional
Outline: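 Broth microdilution panel of 14 to 17 antimicrobial agents against human clinical non-Typhi Salmonella isolates, read as MIC. The study enrolled isolates with decreased ciprofloxacin susceptibility (≥0.25 mg/liter). qnr genes were detected by previously described methods. 2006 data are preliminary.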

Salmonella typhimurium [2] = test: Antimicrobial activity against Salmonella enterica serotype Typhimurium isolate AM29365 expressing qnrS1 gene by broth microdilution method
Salmonella typhimurium [3] = test: Antimicrobial activity against multidrug-resistant Salmonella enterica serotype Typhimurium isolate AM27549 expressing qnrS1 gene by broth microdilution method
[4] = Antimicrobial activity against multidrug-resistant Salmonella enterica serotype Montevideo isolate AM28704 expressing qnrA1 gene by broth microdilution method
[5] = Antimicrobial activity against multidrug-resistant Salmonella enterica serotype Corvallis isolate AM25736 expressing qnrS1 gene by broth microdilution method
Salmonella enterica [6] = test: Antimicrobial activity against nalidixic acid-resistant Salmonella enterica serotype Kiambu isolate AM27031 expressing qnrB5 gene by broth microdilution method; format: functional
Outline: (§1)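 MICs for 14 to 17 antimicrobial agents were measured by commercial broth microdilution panels. Isolates were screened for aac(6′)-Ib by SYBR green real-time PCR: 0.4 μM each primer, 35 cycles (95°C 20 s, 55°C 30 s, 72°C 30 s), then a 70–90°C melt curve.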

Salmonella typhimurium [7] = test: Antimicrobial activity against multidrug-resistant Salmonella enterica serotype Typhimurium var. O:5 isolate AM25008 expressing aac(6')-Ib-cr gene by broth microdilution method
Salmonella typhimurium [8] = test: Antimicrobial activity against Salmonella enterica serotype Typhimurium isolate AM29869 expressing qnrS1 gene by broth microdilution method
Salmonella enteritidis = test: Antimicrobial activity against ampicillin- and streptomycin-resistant Salmonella enterica serotype Enteritidis isolate AM25798 expressing qnrS1 gene by broth microdilution method
[9] = Antimicrobial activity against tetracycline- and trimethoprim-sulfamethoxazole-resistant Salmonella enterica serotype Saintpaul isolate AM26790 expressing qnrS1 gene by broth microdilution method
Salmonella enterica [10] = test: Antimicrobial activity against Salmonella enterica serotype telelkebir isolate AM21420 expressing qnrB5 gene by broth microdilution method; format: functional; outline: as §1
[11] = Antimicrobial activity against Salmonella enterica serotype Corvallis isolate AM25927 expressing qnrS1 gene by broth microdilution method
Salmonella typhimurium [12] = test: Antimicrobial activity against multidrug-resistant Salmonella enterica serotype Typhimurium isolate AM27125 expressing qnrB5 gene by broth microdilution method
Salmonella typhimurium [13] = test: Antimicrobial activity against multidrug-resistant Salmonella enterica serotype Typhimurium isolate AM27315 expressing qnrS1 gene by broth microdilution method
[14] = Antimicrobial activity against trimethoprim-sulfamethoxazole-resistant Salmonella enterica serotype Montevideo isolate AM19383 expressing qnrS1 gene by broth microdilution method
[15] = Antimicrobial activity against tetracycline-resistant Salmonella enterica serotype Saintpaul isolate AM30594 expressing qnrS1 gene by broth microdilution method
[16] = Antimicrobial activity against multidrug-resistant Salmonella enterica serotype Corvallis isolate AM20376 expressing qnrS1 gene by broth microdilution method
Salmonella enterica [17] = test: Antimicrobial activity against multidrug-resistant Salmonella enterica serotype Cubana isolate AM28764 expressing qnrB2 gene by broth microdilution method; format: functional; outline: as §1

O=C(O)c1cn(C2CC2)c2cc(N3CCNCC3)c(F)cc2c1=O [CIPROFLOXACIN]
MIC (Salmonella enterica [1]): 0.25 µg/mL (≈ 0.754 µM) | MIC (Salmonella typhimurium [2]): 0.5 µg/mL (≈ 1.51 µM) | MIC (Salmonella typhimurium [3]): 0.5 µg/mL (≈ 1.51 µM) | MIC [4]: 0.25 µg/mL (≈ 0.754 µM) | MIC [5]: 0.25 µg/mL (≈ 0.754 µM) | MIC (Salmonella enterica [6]): 0.5 µg/mL (≈ 1.51 µM) | MIC (Salmonella typhimurium [7]): 1 µg/mL (≈ 3.02 µM) | MIC (Salmonella typhimurium [8]): 0.5 µg/mL (≈ 1.51 µM) | MIC (Salmonella enteritidis): 0.5 µg/mL (≈ 1.51 µM) | MIC [9]: 0.5 µg/mL (≈ 1.51 µM) | MIC (Salmonella enterica [10]): 0.5 µg/mL (≈ 1.51 µM) | MIC [11]: 0.25 µg/mL (≈ 0.754 µM) | MIC (Salmonella typhimurium [12]): 0.5 µg/mL (≈ 1.51 µM) | MIC (Salmonella typhimurium [13]): 0.5 µg/mL (≈ 1.51 µM) | MIC [14]: 0.5 µg/mL (≈ 1.51 µM) | MIC [15]: 0.5 µg/mL (≈ 1.51 µM) | MIC [16]: 0.5 µg/mL (≈ 1.51 µM) | MIC (Salmonella enterica [17]): 0.5 µg/mL (≈ 1.51 µM)
